Screening data as filed in PubChem BioAssay.
Shown are actives, neighbours in structure and some others; about 1.9% of the full set was active somewhere.
CHRM5 antagonist = antagonists of human muscarinic M5 receptor (CHRM5); P08912; CHO-hM5 cells, Fluo-8 calcium fluorescence, ACh EC80; inhibition, % at 3 µM; hit rate 0.59% among 360,000;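 active means inhibition above a per-plate cutoff, the mean of that plate's test compounds plus 3 SD, cut at about 27% in these data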;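 further: 0% = acetylcholine EC80 with DMSO and 100% = DMSO without agonist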
M5 ag = CHRM5 agonism in calcium assay; hit rate 0.19% among 360,000; AID 624037; activation, % at 3 µM; CHO-K1 hM5 cells, Fluo-8 calcium fluorescence; 0% DMSO wells, 100% maximal acetylcholine response;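 active means activation above the run's mean over test compounds plus 3 SD, cut at about 23% in these data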;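 further: signal is peak over basal fluorescence ratio across the kinetic read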
M4 PAM = CHRM4 positive allosteric modulation | P08173 | hit rate 0.4% among 360,000 | activation, % at 3 µM | AID 624126 | CHO-K1 hM4/Gqi5, Fluo-8 calcium fluorescence, ACh EC20; 0% = ACh EC20, 100% = maximal ACh;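 active means activation above its plate's cutoff, the mean activation of sample wells plus 3 SD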
Target sequence (P08173 whole entry, looked up): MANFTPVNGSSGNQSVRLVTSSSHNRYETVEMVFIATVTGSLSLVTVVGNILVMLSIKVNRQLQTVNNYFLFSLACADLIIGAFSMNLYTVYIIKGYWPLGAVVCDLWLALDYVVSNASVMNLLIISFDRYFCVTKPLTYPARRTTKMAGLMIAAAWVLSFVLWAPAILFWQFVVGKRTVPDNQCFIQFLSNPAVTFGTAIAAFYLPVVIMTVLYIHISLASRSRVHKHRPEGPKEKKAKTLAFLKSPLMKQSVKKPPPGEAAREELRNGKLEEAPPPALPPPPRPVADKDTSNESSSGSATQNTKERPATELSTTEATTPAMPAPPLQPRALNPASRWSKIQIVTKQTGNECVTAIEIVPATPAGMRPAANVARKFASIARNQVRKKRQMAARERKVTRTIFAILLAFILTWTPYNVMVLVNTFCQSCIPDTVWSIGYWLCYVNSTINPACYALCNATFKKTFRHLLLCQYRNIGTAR
M5 PAM = positive allosteric modulators of human muscarinic M5 receptor. P08912. CHO-K1 hM5, Fluo-8 calcium, ACh EC20 PAM; 0% = ACh EC20, 100% = ACh EC100. activation, % at 3 µM. hit rate 0.3% among 360,000;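 active means activation above the run cutoff, the mean activation of all test compounds plus 3 SD, cut at about 18% in these data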
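System: CHO-K1 cell line with stable human muscarinic M5 receptor expression | Also added: EC20 acetylcholine as agonist stimulus | Compound: One concentration, 3 µM final (nominal) | Timing: Fluo-8 loading 80 min at 37 °C plus 30 min room temperature | Measured by: Fluo-8 calcium dye fluorescence, kinetic read | Read-out basis: % activation, ACh-normalized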
M4 antag = antagonists of human muscarinic M4 receptor (CHRM4); P08173; CHO-hM4 cells, ACh EC80, Fluo-8 calcium fluorescence; inhibition, % at 3 µM; hit rate 0.73% among 360,000;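 active means inhibition above its plate's cutoff, the mean inhibition of sample wells plus 3 SD, cut at about 27% in these data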;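 further: 0% = acetylcholine EC80 with DMSO and 100% = DMSO without agonist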
M4 ag = agonists of human muscarinic M4 receptor (CHRM4); P08173; CHO-K1 hM4/Gqi5, Fluo-8 calcium fluorescence; vehicle 0%, full acetylcholine response 100%; activation, % at 3 µM; hit rate 0.14% among 360,000; AID 624127;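 active means activation above the run mean over all test wells plus 3 SD, cut at about 32% in these data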;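 further: peak over basal fluorescence ratio per well then scaled between controls; 0% = DMSO wells and 100% = acetylcholine at EC100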
An asterisk follows results filed as active.

SMILES	CHRM5 antagonist	M5 ag	M4 PAM	M5 PAM	M4 antag	M4 ag
CC(=O)c1ccc(S(=O)(=O)NCCC(=O)NC2CCN(Cc3ccccc3)CC2)cc1	3	-1	11	19*	-19	0
COC(=O)CNC(=S)NC(=O)c1ccc(C(C)(C)C)cc1	8	-16	-22	-20	27*	-1
COc1ccc(C(=O)/C=C/c2ccc(N(C)C)cc2)c(OC)c1	52*	146*	-17	-30	36*	114*
COc1ccc(C(CNC(=O)C(C)Oc2ccc(Br)cc2)N2CCCCC2)cc1 (stereo unspecified)	6	-10	-4	3	7	1
CCOC(=O)C1CCN(S(=O)(=O)c2c(Cl)ccc3nonc23)CC1	3	-4	-7	-4	22	1
CCCC(C)c1nnc(NC(=O)C2CCCO2)s1 (stereo unspecified)	5	-7	-13	-12	30*	0
O=C(CSc1nncs1)Nc1nnc(-c2ccccc2)o1	-9	-4	6	6	-1	0
Cc1ccc(NN2C(=O)C=C(c3ccc(Cl)cc3)C2=O)cc1	23	10	-14	-3	70*	9
NCCCn1cnc2ccccc21	7	0	-5	-1	-6	2
COC(=O)c1ccc(OCC2c3cc(OC)c(OC)cc3CCN2C(C)=O)cc1 (stereo unspecified)	16	0	-18	-13	13	17
Cc1ccc(CN2CCNC2=O)cc1	0	-4	34*	8	-9	1
Cc1cc(=O)[nH]c(SCC(=O)N2CCCCC2)n1	8	0	2	-1	-17	1
CCc1cc(=O)oc2cc(C)cc(OCC(=O)NC(Cc3c[nH]c4ccc(O)cc34)C(=O)O)c12 (stereo unspecified)	-3	3	21*	3	-20	0
COc1ccc(-c2nc3ccccc3nc2-c2ccc(OC)c(OC)c2)cc1OC	39*	-13	0	-7	-1	8
CC(CCc1ccccc1)NC(=O)COC(=O)c1ccc(NC(N)=O)cc1 (stereo unspecified)	1	-1	-1	-3	-6	1
Cc1ccc(O)c(C2=NNC(c3ccc(Cl)cc3)C2)c1 (stereo unspecified)	51*	14	1	21*	2	8
CC(C)C1C(=O)N(Cc2cn(Cc3ccco3)nn2)CCS(=O)(=O)N1Cc1ccc(-c2cccc(N(C)C)c2)cc1 (stereo unspecified)	-5	0	18*	6	-14	-2
Cc1c(Cl)cccc1NC(=O)Nc1cc(C(C)(C)C)on1	-4	-8	-10	-14	0	3
O=C1CSC2(C(=O)N3CCCc4cccc2c43)N1c1cccc(C(F)(F)F)c1 (stereo unspecified)	30*	-12	-32	-18	50*	-2
COc1cc(SC)ccc1C(=O)NCC1CCCCC1	-11	-4	6	9	-8	-2
CCOc1ccccc1C1c2[nH]c3ccccc3c2C[C@H]2C(=O)N(C3CCN(Cc4ccccc4)CC3)CC(=O)N12 (stereo partly specified)	16	-2	-15	-4	-4	7
CCOc1cccc(-c2c(C(=O)N/N=C/c3cccnc3)nnn2-c2nonc2N)c1	-6	3	7	3	-2	5
OC1(C#CCN2CCCC2)c2ccccc2-c2ccccc21	51*	-21	-56	-32	47*	1
OCCCNc1ncnc2c1[nH]c1ccccc12	9	-1	-2	0	0	0
COc1ccc(N2CCN(CC(=O)NC(=O)NCc3ccco3)CC2)cc1	-2	-1	3	4	4	1
SMILES	CHRM5 antagonist	M5 ag	M4 PAM	M5 PAM	M4 antag	M4 ag
CCCCc1nc(Cl)c(CO)n1Cc1ccc(-c2ccccc2-c2nnn[nH]2)cc1	2	33*	2	-14	-6	0
CN(C)c1ccc(-c2csc(C(O)c3ccc(F)cc3)n2)cc1 (stereo unspecified)	-5	30*	-13	-17	10	60*
O=C1CCCN2N=C(SCC(=O)Nc3cccc(C(F)(F)F)c3)SC2=N1	36*	6	-14	-13	12	14
Cc1cnc(C(=O)N(c2ccc(N3CCOCC3)cc2)C2C(=O)Nc3ccccc3N=C2c2ccc(F)cc2)cn1 (stereo unspecified)	-1	0	2	-4	-21	1
COc1cccc(C2SCC(=O)N2c2ccc(Cl)cc2)c1OC (stereo unspecified)	28*	-8	-36	-20	59*	-3
CC(c1ccon1)N(C)C(=O)c1ccc2nc(Cc3cccc(Cl)c3)oc2c1 (stereo unspecified)	0	-1	10	2	-11	6
COc1nc(-c2ccc(C)cc2)ccc1-c1noc(-c2ccco2)n1	-6	-1	15	28*	6	1
O=C(CC[C@H]1O[C@@H](n2cnc3c(NC(=O)c4ccccc4)ncnc32)[C@H](O)[C@@H]1O)NCC1CCCO1 (stereo partly specified)	-4	3	20*	1	-22	2
COc1cc(NC(=O)COC(=O)c2ccccc2F)cc(OC)c1	1	-2	3	4	29*	1
O=C(Nc1cccc(Cl)c1)Nc1ccc(Br)cc1F	16	1	-16	-14	25	7
COc1cccc(CNC(=O)COC(=O)c2ccc(N3CCCC3=O)cc2)c1	-5	1	-4	1	8	2
COc1ncc(-c2c(-c3ccccc3OC)sc3ccccc23)cn1	7	-7	9	-22	-16	-3
CC(=O)Nc1ccc(NC(=O)CSc2ncc(C(=O)Nc3ccccc3)c(=O)n2C)cc1	1	3	7	1	-3	1
COc1ccc2c(c1)CCc1cn3nc(C)cc3nc1-2	-12	-5	9	19*	-22	-1
CC1CCN(c2nc3ccccc3n2CC(=O)c2ccccc2)CC1	6	-8	-26	-17	58*	1
CC[N+]1(CC(O)COC2CC(C)CC(C)(C)C2)CCOCC1 (stereo unspecified)	7	-18	-33	-6	29*	0
O=C(Nc1ccc(N2CCN(C(=O)c3ccco3)CC2)c(Cl)c1)c1cc2ccccc2o1	30*	2	-16	-23	51*	18
Cc1nc(N)c(Cc2ccc(Cl)cc2Cl)c(N)n1	28*	2	-18	-17	20	36*
